What was measured:
[1] = Antioxidant activity assessed as FeCl2-induced lipoperoxidation at 40 uM incubated for 2 hrs in dark by ferric thiocyanate method
[2] = Antioxidant activity assessed as nitric oxide radical scavenging activity at 40 uM after 3 hrs by Griess assay; format: physicochemical
Summary of the method: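 Sodium nitroprusside (50 mM stock in phosphate buffer pH 7.4) mixed with test compound and phosphate buffer, incubated 3 h at 37.4 °C. Aliquot diluted with Griess reagent, absorbance read after 20 min at 546 nm. Inhibition = (Acontrol−Atest)/Acontrol×100; triplicate.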

[3] = Cytotoxicity against human KB cells assessed as inhibition of cell proliferation at 10^-5 M after 72 hrs by MTS assay relative control; format: cell-based
Summary of the method: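 KB nasopharyngeal carcinoma cells in D-MEM with 10% fetal calf serum and antibiotics under 5% CO2; 1000 cells/well, treated 24 h after plating with compounds in DMSO (1% final), exposed 72 h. MTS read at 490 nm; inhibition = (1−OD treated/OD control)×100, triplicate.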

[4] = biological target: Amyloid-beta precursor protein (Homo sapiens) (UniProt P05067); test: Inhibition of Amyloid beta (1 to 42) (unknown origin) self aggregation at 10 uM measured every 5 mins with shake for 15 secs by ThT fluorescence assay relative to control
Amyloid-beta precursor protein (Homo sapiens), sequence (P05067 whole entry): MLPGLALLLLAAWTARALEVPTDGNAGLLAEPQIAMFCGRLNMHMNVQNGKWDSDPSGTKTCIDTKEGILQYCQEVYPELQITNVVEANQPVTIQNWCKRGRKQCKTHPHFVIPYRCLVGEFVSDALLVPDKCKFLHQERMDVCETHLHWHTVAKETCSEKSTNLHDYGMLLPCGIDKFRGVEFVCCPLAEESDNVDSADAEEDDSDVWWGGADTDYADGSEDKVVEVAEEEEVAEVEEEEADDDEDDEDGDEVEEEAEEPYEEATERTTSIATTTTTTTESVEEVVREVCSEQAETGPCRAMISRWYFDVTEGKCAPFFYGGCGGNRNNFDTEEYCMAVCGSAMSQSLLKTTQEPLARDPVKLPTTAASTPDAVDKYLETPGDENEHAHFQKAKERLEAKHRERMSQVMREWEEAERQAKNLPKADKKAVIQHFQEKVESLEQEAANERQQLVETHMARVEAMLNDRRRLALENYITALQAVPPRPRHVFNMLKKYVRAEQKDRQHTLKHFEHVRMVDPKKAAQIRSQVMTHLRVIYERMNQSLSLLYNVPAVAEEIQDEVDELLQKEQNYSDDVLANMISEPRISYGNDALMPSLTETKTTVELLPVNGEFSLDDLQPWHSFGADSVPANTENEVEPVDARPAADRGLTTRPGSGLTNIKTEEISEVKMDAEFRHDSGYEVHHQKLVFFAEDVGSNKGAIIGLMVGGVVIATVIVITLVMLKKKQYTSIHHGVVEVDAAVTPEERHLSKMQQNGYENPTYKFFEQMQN
Summary of the method: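 Aβ1-42 (85 μL at 250 μg/mL) with thioflavin T (10 μL at 2 mM) and compound (1 μL of 1 mM) in 100 μL kit buffer; control without compound plus blanks. Fluorescence at 37 °C every 5 min, 15 s shaking between reads, Ex/Em 440/484 nm. Inhibition = 100 − (IFi/IFo×100).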

[5] = Binding affinity to Cu2+ assessed as dissociation constant after 10 to 60 mins by UV-visible spectra analysis
Summary of the method: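 In methanol–10 mM Tris pH 7.4 (8:2 v/v), compound 0–200 μM incubated with or without CuCl2 50 μM; scans 230–600 nm after 10 and 60 min. Absorbance difference at each compound's specific wavelength gave complex and free-ligand concentrations using the saturation maximum and stoichiometry from Job plots (total 100 μM, varying mole fraction).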

[6] = Metal chelating activity of the compound assessed as formation of iron complex at 50 uM after 10 mins by UV-visible spectroscopy; format: physicochemical
Summary of the method: (§1)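 Compound in methanol (from 50 mM DMSO stock) at 50 μM mixed with equimolar CuCl2 or FeCl2, 10 min at room temperature; spectra scanned 230–600 nm at 298 K. Difference spectra obtained by subtracting the metal-alone spectrum from the mixture spectrum.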

[7] = Antioxidant activity assessed as DPPH radical scavenging activity after 30 mins by microplate reader method; format: physicochemical
Summary of the method: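 Compounds diluted from DMSO stock into absolute ethanol, incubated with 100 μM DPPH for 30 min at room temperature in the dark; absorbance at 517 nm. Scavenging % = (Acontrol−Asample)/Acontrol×100 versus vehicle control.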

[8] = Binding affinity to Cu2+ assessed as association constant after 10 to 60 mins by UV-visible spectra analysis
Summary of the method: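 Ligand titration in methanol–10 mM Tris pH 7.4 (8:2, v/v): compound 0 to 200 μM incubated with or without CuCl2 (50 μM), room temperature. Scanned 230–600 nm at 10 and 60 min. Difference spectra (mixture minus compound) read at each compound's specific wavelength give bound complex and free ligand, using stoichiometry from Job plots at 100 μM total.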

[9] = Metal chelating activity of the compound assessed as formation of copper complex at 50 uM after 10 mins by UV-visible spectroscopy; format: physicochemical
Summary of the method: as §1

[10] = Half life in 10 mM phosphate buffer at 20 uM at pH 7.4 at 25 degC by UHPLC analysis; format: physicochemical
Summary of the method: (§2)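 20 μM compound (from 10 mM DMSO stock) in 10 mM phosphate buffer pH 7.4, ionic strength 150 mM with KCl, at 25 °C, n=3. Sampled at 6 times over 0 to 5 or 8 h by UHPLC-PDA on a C18 column with water/acetonitrile gradient (0.01% formic acid). Half-life from exponential regression of disappearance versus time.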

[11] = Permeability of the compound at 100 uM at pH 7.4 after 4 hrs by PAMPA-BBB assay
[12] = Chemical stability in 10 mM phosphate buffer at 20 uM at pH 7.4 at 25 degC after 5 hrs by UHPLC analysis; format: physicochemical; conditions: pH 7.4, 5 h
Summary of the method: as §2

| SMILES | peroxidation % [1] [%] | Activity [2] [%] | inhibition [4] [%] | Kd [5] [µM] | Activity [6] | EC50 [7] [µM] | logKa [8] | Activity [9] | half-life at 20 µM [10] [h] | Stability [12] | inhibition at 72 h, 10 µM [3] [%] | log Pe [11] |
| --- | --- | --- | --- | --- | --- | --- | --- | --- | --- | --- | --- | --- |
| O=C1/C(=C/c2ccccc2)C(c2ccccc2)n2cccc21 (centres undefined) | 55.1 | 34.4 | 1.4 |  |  |  |  |  |  |  | 41 |  |
| O=C1/C(=C/c2ccc(O)c(O)c2)C(c2ccc(O)c(O)c2)n2cccc21 (centres undefined) | 47 | 47.1 | 27 | 19.9 | Active | 9.6 | 4.7 | Active | 6.4 |  | 0 |  |
| COc1cc(C2/C(=C\c3cc(OC)c(O)c(OC)c3)C(=O)c3cccn32)ccc1O (centres undefined) | 70.4 | 35.3 | 30.1 |  | Not Active | 246 |  | Not Active |  |  | 0 |  |
| Cn1c(=O)c2[nH]cnc2n(C)c1=O.O [THEOPHYLLINE] |  |  |  |  |  |  |  |  |  |  |  | < -6 |
| COc1ccc(/C=C2/C(=O)c3cccn3C2c2ccc(O)c(OC)c2)c(OC)c1 (centres undefined) | 67.5 | 40.3 | 6 |  | Not Active | > 250 |  | Not Active |  |  | 38 |  |
| COc1ccc(C2/C(=C\c3ccc(O)c(O)c3)C(=O)c3cccn32)cc1O (centres undefined) | 51.3 | 57.5 | 24.9 | 70.5 | Active | 12.8 | 4.15 | Active | 11.9 |  | 0 |  |
| O=c1c(O)c(-c2ccc(O)c(O)c2)oc2cc(O)cc(O)c12 [QUERCETIN] |  | 70.7 |  |  |  |  |  |  |  |  |  |  |
| COc1ccc(/C=C2/C(=O)c3cccn3C2c2ccc(OC)c(O)c2)cc1O (centres undefined) | 71 | 53.7 | 8.4 |  | Active | > 250 |  | Active |  |  | 24 |  |
| O=C1/C(=C/c2ccc(O)c(O)c2)C(c2ccccc2)n2cccc21 (centres undefined) | 57 | 65.6 | 28.7 | 2.2 | Active | 12.6 | 5.65 | Active |  | Stable | 0 |  |
| Cc1c(C)c2c(c(C)c1O)CCC(C)(C(=O)O)O2 (centres undefined) [TROLOX] |  |  |  |  |  | 18.2 |  |  |  |  |  |  |
| COc1cc(C2/C(=C\c3cc(OC)c(OC)c(OC)c3)C(=O)c3cccn32)ccc1O (centres undefined) | 67.1 | 32.6 | 23.6 |  | Not Active | > 250 |  | Not Active |  |  |  |  |
| COc1ccc(/C=C2/C(=O)c3cccn3C2c2ccc(O)c(OC)c2)cc1O (centres undefined) | 58.2 | 57.7 | 15.9 |  | Not Active | > 250 |  | Not Active |  |  | 0 |  |
| COc1cc(C2/C(=C\c3ccc(OCc4ccccc4)c(OCc4ccccc4)c3)C(=O)c3cccn32)ccc1OCc1ccccc1 (centres undefined) | 92.8 | 30.7 | 4.2 |  |  | > 250 |  |  |  |  | 0 |  |

Second part, led by results:

| peroxidation % [1] [%] | Activity [2] [%] | inhibition [4] [%] | Kd [5] [µM] | Activity [6] | EC50 [7] [µM] | logKa [8] | Activity [9] | half-life at 20 µM [10] [h] | Stability [12] | SMILES | inhibition at 72 h, 10 µM [3] [%] | log Pe [11] |
| --- | --- | --- | --- | --- | --- | --- | --- | --- | --- | --- | --- | --- |
| 67.4 | 51.7 | 14.5 |  |  | > 250 |  | Not Active |  |  | COc1cc(/C=C2/C(=O)c3cccn3C2c2ccccc2)ccc1O (centres undefined) | 24 |  |
| 56.4 | 55.1 | 12.8 |  | Active | 99.5 |  | Active |  |  | COc1ccc(C2/C(=C\c3ccc(O)c(OC)c3)C(=O)c3cccn32)cc1O (centres undefined) | 29 |  |
| 48.5 | 57 | 10.4 |  | Active | 101 |  | Active |  |  | COc1cc(/C=C2/C(=O)c3cccn3C2c2ccc(O)c(OC)c2)ccc1O (centres undefined) | 0 |  |
|  | 60.4 |  |  | Active | 19.2 |  | Active |  |  | COc1cc(/C=C/C(=O)CC(=O)/C=C/c2ccc(O)c(OC)c2)ccc1O [CURCUMIN] | 83 |  |
| 47 | 46.4 |  |  |  | 43.2 |  |  |  |  | COc1cc(/C=C/C(=O)O)ccc1O [FERULATE] |  |  |
| 50.6 | 58 | 26.1 | 22.1 | Active | 12 | 4.65 | Active | 6.8 |  | COc1cc(C2/C(=C\c3ccc(O)c(O)c3)C(=O)c3cccn32)ccc1O (centres undefined) | 0 |  |

From ChEMBL document CHEMBL3792340, “Novel benzylidenephenylpyrrolizinones with pleiotropic activities potentially useful in Alzheimer's disease treatment” (Eur J Med Chem, 2016)
